Data as given in the EternaBench riboswitch data.

Tested on: MS2 coat protein
Test: apparent Kd, MS2 coat protein; higher = weaker binding; RNA-MaP array; FMN 200 µM where present
Outline: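 The apparent Kd is the median of filtered binding-curve fits, one per cluster, to green signal normalised to red-channel RNA signal and control-cluster median Fmax. The clusters were on Illumina sequencing chips, and stalled E. coli RNA polymerase had transcribed the designs on them. Titration used SNAP-549-labelled MS2 coat protein from 0.7 or 1.5 nM, doubling to 3 µM, without and then with constant ligand, in 100 mM Tris-HCl pH 7.5, 80 mM KCl, 4 mM MgCl2, BSA, DTT, yeast tRNA and Tween-20.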

[1] = designed as: ON switch for flavin mononucleotide, no ligand
[2] = ligand present: flavin mononucleotide, designed as: ON switch for flavin mononucleotide
[3] = designed as: OFF switch for flavin mononucleotide, no ligand
[4] = ligand present: flavin mononucleotide, designed as: OFF switch for flavin mononucleotide

GCGUAAGUCACAGGAUAUCCAACAUGAGGAUCACCCAUGUAAAAGUGCCGCAUUAGAAUGCGACUGGAGAAGGGUGAUUCGUCG
apparent Kd [1]: 51.3 nM | apparent Kd [2]: 23.4 nM

AGCUCAAAAGUGAGGAUAUCUAGGGUCAAAUGACCGGAGAAGGCACAUGAGGAUCACCCAUGUAACGCCAUGGA
apparent Kd [3]: 12.9 nM | apparent Kd [4]: 31.6 nM

UAUUAGCUAGGAUAUACAUGAGGAUCACCCAUGUCACGGGUCCACUUGUCCUAUGCGUGUAGAAGGAGCGACCC
apparent Kd [3]: 22.4 nM | apparent Kd [4]: 25.8 nM

AGCAUGUGAGGAUAUGUGACCCUCGUCCUAAGGACAAGGGAAUAGAAGGCACAUGAGGAUCACCCAUGUGAUGA
apparent Kd [3]: 54.6 nM | apparent Kd [4]: 168 nM

ACAAUACAUGAGGAUCACCCAUGUUAGGAUAUACGCAUGCAUGCAUGCAUGCAUGCAAGUAGAAGGAACCAUGC
apparent Kd [3]: 28.6 nM | apparent Kd [4]: 26.8 nM

GCCUCACAUGAGGAUCACCCAUGUCAGGAUAUCUAAGGCGAGGUGCAGGCACUUCGUGAGAGAAGGGACGUCAA
apparent Kd [3]: 21.4 nM | apparent Kd [4]: 49.8 nM

AUCAGCUCGUCAGGAUAUGCAUCACUGCUUCGGCAGUGUGGUAAGAUCACAUGAGGAUCACCCAUGUAGAAGGGACGAGCUGAU
apparent Kd [3]: 9.83 nM | apparent Kd [4]: 69.4 nM

GUGUACAGAGGAUAUACACGAGGAGUUACGAAAGUAACUUCACAUGAGGAUCACCCAUGUAGAAGGCUGUACAC
apparent Kd [3]: 25.3 nM | apparent Kd [4]: 36.6 nM

AUCAGCUCGUCAGGAUAUACGUCACUGCUUCGGCAGUGUGGUAAGAUCACAUGAGGAUCACCCAUGUAGAAGGGACGAGCUGAC
apparent Kd [3]: 13.6 nM | apparent Kd [4]: 237 nM

UAUACACAUGAGGAUCACCCAUGUGAGGAUAUGCGUACGUUGUCCGUAGGCGACGUGCGCAGAAGGCGCAAGGU
apparent Kd [3]: 72.7 nM | apparent Kd [4]: 104 nM

UGUGUUAUCGGAGGAUAUCGAUAUCAAACAUGAGGAUCACCCAUGUUGAGGAUCACCCAUGUUCACGAGAAGGCCGGCGUACUC
apparent Kd [1]: 112 nM | apparent Kd [2]: 194 nM

AGUGGUUACACAGGAUAUCCUCGUUAUUAACUAGGAGAAGGGUGGACACCACACAUGAGGAUCACCCAUGUACCACGAUAAAGA
apparent Kd [1]: 209 nM | apparent Kd [2]: 42.4 nM

CCGUGAGCAGGAUAUACAUGAGGAUCACCCAUGUCCGAUCCAAACAUGGGAAAAGAAGGUAGAAGGGUUUGAGG
apparent Kd [3]: 28.5 nM | apparent Kd [4]: 36.1 nM

UGGUACAUGGGAGGAUAUCGUGUAGACACAUGAGGAUCACCCAUGUCGAUGGAGACAUCGGAGAUCGAGAAGGCCCAUGUACCU
apparent Kd [1]: 84.6 nM | apparent Kd [2]: 8.81 nM

AUCGGAAUGUAGAAGGGUGACAUGAGGAUCACCCAUGUACAAAUGCGUUUUUCGGUAAUUGAUCCACAGGAUAUACUGUCCGAG
apparent Kd [1]: 1080 nM | apparent Kd [2]: 794 nM

GAGUAGAUCCGAGGAUAUACAAUCCGGAAACGGUACAUGAGGAUCACCCAUGUAGAAGGCGGAUCUACAGGUACUAAAGUACCC
apparent Kd [3]: 5.73 nM | apparent Kd [4]: 8.11 nM

GUGUACGGAGGAUAUAUGUGGUGAGCAUACGCUCAAGCUUCACAUGAGGAUCACCCAUGUAGAAGGCUGUGCAC
apparent Kd [3]: 210 nM | apparent Kd [4]: 150 nM

GCUGCGUACGCAGGAUAUACAUGAGGAUCACCCAUGUAACUCGAACUCUAAGCGGGUGCGCGCAUGUAGAAGGGCGGGCGAGCC
apparent Kd [3]: 35 nM | apparent Kd [4]: 67.9 nM

AUCAGCUCGUCAGGAUAUACGUCACUGCUUCGGCAGUGUGGUAAGAUCACAUGAGGAUCACCCAUGUAGAAGGGACGAGCUGAA
apparent Kd [3]: 13.3 nM | apparent Kd [4]: 259 nM

GCGGUACAUGAGGAUCACCCAUGUCAGGAUAUCCGCUGUUUGUUAAUAAACAGGCGGUGGAGAAGGGACUUCGC
apparent Kd [3]: 34.9 nM | apparent Kd [4]: 36.7 nM

CUCUUGUGAGGAUAUCAGUAGUAAAAAAAUAAAAUUACUACUGAGAAGGCACAUGAGGAUCACCCAUGUGUCUU
apparent Kd [3]: 14 nM | apparent Kd [4]: 13.1 nM

ACAUCUAGAGGAUAUACAUGAGUGAUACACGUAUUUCCACUACAUGAGGAUCACCCAUGUAGAAGGCUAGAUGA
apparent Kd [3]: 50 nM | apparent Kd [4]: 16.9 nM

AUCGGGAGAGGAUAUACAUGAGGAUCACCCAUGUUGGGAACAUCGGUUUGUUAGUUGCGUAGAAGGCUCGGGCG
apparent Kd [3]: 46.4 nM | apparent Kd [4]: 66.3 nM

AAACAUGUCCGAGGAUAUCUGGAAACAUUUCCAAGAGAAGGCGGACAUGAGGAUCACCCAUGUCUCUCCUCAUCAAAUCCGAGU
apparent Kd [3]: 9.24 nM | apparent Kd [4]: 89.3 nM

CAGCGGUGAGGAUAUACGUAGGUACAGAUCUGUGUGUUCCUACAUGAGGAUCACCCAUGUAGAAGGCAUGGCUG
apparent Kd [3]: 43 nM | apparent Kd [4]: 140 nM

CGGGAAGUCGUAGGAUAUGGUGAUGUACAUGAGGAUCACCCAUGUCCGUCUUCUCUCACAAGAUGCCAGAAGGACGACUUCCGG
apparent Kd [1]: 766 nM | apparent Kd [2]: 103 nM

CAGGUAGACUGAGGAUAUACAGACCUAGUCUAUCUAGGUCAAUUCCUUACAUGAGGAUCACCCAUGUAGAAGGCAGUCUGCCUG
apparent Kd [3]: 18.7 nM | apparent Kd [4]: 38.8 nM

AGUACCAUGUAGAAGGCAUAUCUCAAAGAGAUAUGAGGAUAUACAUGAGGAUCACCCAUGUAAAUGUACUCCAGGAAACUGGAA
apparent Kd [3]: 28.3 nM | apparent Kd [4]: 136 nM

GGAUGUCAAAGACAUCCUUAACGAACAUGAGGAUCACCCAUGUAGGAUAUGCUACUCAAAGAGUAGCAGAAGGACAUGUGCCUU
apparent Kd [3]: 34.5 nM | apparent Kd [4]: 270 nM

ACCUUACUGGUCAGGAUAUACAGUCUUUGGUGUGUGUAGAAGGGACAUGAGGAUCACCCAUGUAGGUUGCAGCA
apparent Kd [3]: 70 nM | apparent Kd [4]: 62.7 nM

UUAUAUAGGUAGGAUAUCGAUAUUAAUUAUUAUCGAGAAGGGUCUACAUGAGGAUCACCCAUGUUAGCAUGUAU
apparent Kd [3]: 28.9 nM | apparent Kd [4]: 32.9 nM

CAGCGGCAAGGAUAUACAUGAGGAUCACCCAUGUGGUCCCGCUAUAGUAACUUAGCUUGUAGAAGGUGCAGCUA
apparent Kd [3]: 36.5 nM | apparent Kd [4]: 218 nM

UCGAGUGGUUAGGAUAUCAUUGGUGCAUAUCAUUGAGAAGGAACUACAUGAGGAUCACCCAUGUGGCAGUGAUA
apparent Kd [3]: 28.2 nM | apparent Kd [4]: 126 nM

AUGCUUCACACAGGAUAUUACAACAUGAGGAUCACCCAUGUACAUGACAUGAGGAUCACCCAUGUUAAGAAGGGUGUGAAGCAU
apparent Kd [3]: 261 nM | apparent Kd [4]: 505 nM

AAGAGACAUCAGAAGGGAGCCCGAACGCGCGGCUCAGGAUAUGAGAUCUUAUGUAGUACGACAUGAGGAUCACCCAUGUCCGCG
apparent Kd [1]: 28.2 nM | apparent Kd [2]: 8.05 nM

GGGUCGUCAGGAUAUACAUGAGGAUCACCCAUGUGACCACACUUACCUAUCGCUCGCUGUAGAAGGGAUGAUGA
apparent Kd [3]: 30.3 nM | apparent Kd [4]: 27.1 nM

GACCUCCCUGUAAGGAUAUCCGUGCAUCAAAGCAAGGAGAAGGUACAUGAGGAUCACCCAUGUCACCCGCGUUA
apparent Kd [3]: 14.7 nM | apparent Kd [4]: 21 nM

AAUAACAGAGGAUAUACUGUUUUAUGUGUUUGUUAUUUUAAACAUGAGGAUCACCCAUGUAGAAGGCUGAAUAA
apparent Kd [3]: 22.5 nM | apparent Kd [4]: 21.7 nM

AUAAUACAUGAGGAUCACCCAUGUAAUUUAACUUGUAAGAUCAAGGAUAUCAGCUCGUUUAGAGCUGAGAAGGUGAUCACAUGU
apparent Kd [1]: 187 nM | apparent Kd [2]: 292 nM

UAAAAGACUAGCUUUGGUAAGAUCACAUGAGGAUCACCCAUGUAGGAUAUGAGCAGAAAAUCUGCUCAGAAGGACAUGCUAGUC
apparent Kd [3]: 16.2 nM | apparent Kd [4]: 156 nM

UUAAUUAUACAAGGAUAUCUAAUGGACUUACGACAAACAUGAGGAUCACCCAUGUAAAUAUAUAAAGAGAAGGUGUAUUUUCAG
apparent Kd [1]: 73.5 nM | apparent Kd [2]: 41.5 nM

AGUAAAGGCCUGAGGUGUCCGAACAUGAGGAUCACCCAUGUAGAGGAUAUAGGUGGAAGUGACUCCUAGAAGGCUACGUGUCAU
apparent Kd [3]: 6.18 nM | apparent Kd [4]: 8.18 nM

AGCUAAAACGAAGGAUAUACAAACAUGAGGAUCACCCAUGUAUACAUGAUUUAUUGUGAUCACAUGUAGAAGGUCGUACUAACA
apparent Kd [1]: 958 nM | apparent Kd [2]: 225 nM

ACGAGUACAGGAUAUACAUGAGGAUCACCCAUGUGAGAAUUAAGUGGCGUACCACAAAGUAGAAGGGUACUCGA
apparent Kd [3]: 40.3 nM | apparent Kd [4]: 236 nM

GAAAGGUCAGGAUAUACGUUAUGCUAGUGCUCGUACUAUAAGUAGAAGGGACAUGAGGAUCACCCAUGUGAUAA
apparent Kd [3]: 54.8 nM | apparent Kd [4]: 79.4 nM

AAAAAACAUGAGGAUCACCCAUGUGAGGAUAUCACUAGUCAGUCCUCGGAGUGAGUUCUGAGAAGGCACAUAAA
apparent Kd [3]: 118 nM | apparent Kd [4]: 106 nM

AGGAAGUGAGGAUAUGCAGUGGCUAGUAGACGCUAGCACUUGUAGAAGGCACAUGAGGAUCACCCAUGUUUAAA
apparent Kd [3]: 31.9 nM | apparent Kd [4]: 36.9 nM

GCUGUCGCGUGAGGAUAUGGUCGGCUGUGCUGACCAGAAGGCAUGUCAAUAGACAUGAGGAUCACCCAUGUGGUUAGGGCGGCU
apparent Kd [1]: 865 nM | apparent Kd [2]: 127 nM
